In publication PMC7115619 (European Journal of Medicinal Chemistry, 2015):
Entries after “also recorded” stand apart in the source; their conditions may differ.

How the values were obtained:
[1] = system: HHV-1 (CDC Atlanta strain); experiment: Screening against HHV-1 by end-point titration technique; format: cell-based, Human Herpesvirus type 1; settings: Vero cell line; 10 TCID50; 48 h
How it was run: (§1)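 Vero cells (2.0 × 10^4 cells/well) were grown to ≥80% monolayer. 10 TCID50 virus was mixed with test compound (6.25–50 μg/mL) in DMEM/2% FBS containing CMC: 1% for HHV-1, 0.5% for HHV-2. Mixture held 15 min at room temperature, then incubated at 37 °C: 48 h (HHV-1) or 72 h (HHV-2). Crystal violet/formaldehyde stain, plaques counted. Titer reduction factor: ≥1 × 10^3 relevant, 1 × 10^2 moderate. Two experiments in quadruplicate.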

[2] = system: HHV-2; experiment: Plaque reduction assay, pre- and post-infection treatment, HHV-2; format: cell-based, Human Herpesvirus type 2; settings: Vero, 72 h, read-out: EC50 pre-infection treatment HHV-2
How it was run: (§2)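 Vero monolayers (2.5 × 10^4 cells/well) received 100 PFU/well (DENV-2 New Guinea or HHV-2 VR-734-G). Pre-infection: virus/test compound mixture for 1 h at 37 °C, then PBS (pH 7.0) wash and CMC overlay. Post-infection: virus 1 h, wash, then compound in CMC. CMC was 2% for DENV-2 (8 days) and 0.75% for HHV-2 (72 h). Formaldehyde/crystal violet stain, plaques counted. EC50 by linear regression; mean of three experiments.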

[3] = system: DENV-2; experiment: Plaque reduction assay, pre- and post-infection treatment, DENV-2; format: cell-based, Dengue virus type 2; settings: Dengue virus, DENV2, Vero, 192 h, read-out: EC50 pre-infection treatment DENV-2
How it was run: as §2

[4] = system: Vero cells; experiment: MTT cytotoxicity on Vero cells; format: cell-based, Cercopithecus aethiops; settings: read-out: IC50 (μM) 72 h, inhibitory concentration of cell proliferation
[5] = system: HHV-2 (VR-734-G strain); experiment: Screening against HHV-2 by end-point titration technique; format: cell-based, Human Herpesvirus type 2; settings: Vero cell line; 10 TCID50; 72 h
How it was run: as §1

| Molecule | Rf, reduction factor of the viral titer, HHV-1 [1] | EC50 [2] | EC50 [3] | IC50 [4] | Rf, reduction factor of the viral titer, HHV-2 [5] |
| --- | --- | --- | --- | --- | --- |
| CC(C)c1cc2c(cc1O)[C@@]1(C)CCC[C@@](C)(C=O)[C@@H]1CC2 [Compound 9, 18-oxoferruginol] | did not show activity; also recorded: did not show reduction of viral titer | > 20.8 µM | > 20.8 µM | – | – |
| dextran sulfate [DEX-S] | – | – | – | > 10 µM | – |
| CC(C)c1cc2c(cc1O)[C@@]1(C)CCC[C@@](C)(CN3C(=O)c4ccccc4C3=O)[C@@H]1CC2 [Compound 8] | – | > 29 µM | > 29 µM | – | – |
| Nc1nc2c(ncn2COCCO)c(=O)[nH]1 [ACV, acyclovir] | – | – | – | – | 10^3 |
